One series addresses PDE5A1 (535–860) (Homo sapiens, UniProt O76074). Put plainly: PDE enzymatic assay with 3H-cAMP or 3H-cGMP as substrates. In kind it is biochemical. The method, boiled down:
(§1)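 Recombinant PDE catalytic domains incubated at room temperature for 15 min in 20 mM Tris.HCl pH 7.5, 10 mM MgCl2, 0.5 mM DTT, with 3H-cAMP or 3H-cGMP at 20–40k cpm/assay. Stopped with 0.2 M ZnSO4. Product precipitated with 0.2 N Ba(OH)2. Unreacted substrate in supernatant counted by liquid scintillation. Nine inhibitor concentrations tested. Rolipram served as reference.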

A further series addresses PDE2A3 (580–941) (Homo sapiens, UniProt O00408). Described as above. In kind it is biochemical. The method, boiled down:
as §1

A further series concerns the target PDE9A1 (181–506) (Homo sapiens, UniProt O76083). The description is as above. In kind it is biochemical. The method, boiled down:
as §1

Another series addresses T1, PDE11A4 (563–934) (Homo sapiens, UniProt Q9HCR9).
T1 sequence (Q9HCR9 563-933 limits assumed): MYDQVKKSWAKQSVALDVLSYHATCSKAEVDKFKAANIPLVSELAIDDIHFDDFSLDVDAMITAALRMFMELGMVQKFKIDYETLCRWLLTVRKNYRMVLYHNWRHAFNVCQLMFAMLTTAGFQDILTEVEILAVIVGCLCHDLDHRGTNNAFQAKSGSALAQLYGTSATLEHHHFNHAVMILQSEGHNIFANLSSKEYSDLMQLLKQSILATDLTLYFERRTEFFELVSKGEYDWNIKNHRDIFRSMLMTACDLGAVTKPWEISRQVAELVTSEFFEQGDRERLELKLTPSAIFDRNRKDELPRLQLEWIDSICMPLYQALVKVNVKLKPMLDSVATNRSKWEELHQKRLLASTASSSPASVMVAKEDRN
Put plainly: PDE enzymatic assay with 3H-cAMP or 3H-cGMP as substrates. In kind it is biochemical. The method, boiled down: (§2)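 PDE catalytic domains were incubated with 20 mM Tris-HCl pH 7.5, 10 mM MgCl2, 0.5 mM DTT and 3H-cAMP or 3H-cGMP (20–40k cpm/assay) for 15 min at room temperature. The reaction was stopped with 0.2 M ZnSO4, and product was precipitated with 0.2 N Ba(OH)2. Supernatant radioactivity was scintillation-counted. Nine inhibitor concentrations were tested; rolipram was the reference.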

A further series has as its target PDE4B2B (Homo sapiens, UniProt Q07343). As to the kind of experiment: PDE enzymatic assay with 3H-cAMP or 3H-cGMP as substrates. In kind it is biochemical. As to conditions: IC50, PDE4B2B (152–528). The method, boiled down: as §1
In another series the target is PDE8A1 (480–820) (Homo sapiens, UniProt O60658). Put plainly: PDE enzymatic assay with 3H-cAMP or 3H-cGMP as substrates. In kind it is biochemical. The method, boiled down:
as §2

For a further series, the target named is PDE10A2 (448–789) (Homo sapiens, UniProt Q9Y233). The series is described as above. In kind it is biochemical. The procedure, abridged: as §2
Sequence of PDE10A2 (448–789) (Q9Y233 714-1055): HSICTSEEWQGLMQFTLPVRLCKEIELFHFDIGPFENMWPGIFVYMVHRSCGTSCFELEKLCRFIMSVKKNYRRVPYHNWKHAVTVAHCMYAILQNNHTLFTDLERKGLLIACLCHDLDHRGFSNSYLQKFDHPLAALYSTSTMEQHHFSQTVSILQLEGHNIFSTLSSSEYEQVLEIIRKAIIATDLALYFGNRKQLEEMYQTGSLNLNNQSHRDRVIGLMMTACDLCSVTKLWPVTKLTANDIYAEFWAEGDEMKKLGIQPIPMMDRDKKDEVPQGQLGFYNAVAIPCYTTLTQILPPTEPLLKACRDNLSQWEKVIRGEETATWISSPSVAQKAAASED
The next series has as its target PDE3A1 (665–1141) (Homo sapiens, UniProt Q14432). The description is as above. In kind it is biochemical. The procedure, abridged: as §2
The target in a further series is PDE7A1 (130–482) (Homo sapiens, UniProt Q13946). As to the kind of experiment: PDE enzymatic assay with 3H-cAMP or 3H-cGMP as substrates. In kind it is biochemical. The procedure, abridged:
as §1

The subject of the next series is LPS-induced TNFa release. As to conditions: read-out: IC50 of LPS-induced TNFa release, cited from earlier work.
In series [1] the test system is mice. Put plainly: Open-field test. In kind it is in vivo. The procedure, abridged: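 Naive male ICR mice received test compound, rolipram or vehicle by i.p. injection. Thirty minutes later each was placed in the centre of an open-field box with its floor divided into 4 identical squares and explored for 5 min. Line crossings (all four paws over the line) and rears were counted. Means ± S.E., n = 8–9; one-way ANOVA with Dunnett's test.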

Series [2] is described as follows: Pharmacokinetic properties in mice. In kind it is in vivo. Conditions: 5 mg/kg. The method, boiled down: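 Male ICR mice were dosed at 5 mg/kg. The stock dosing sample was 10 mg test compound in 10 ml saline containing 1% DMSO, 40% 2-hydroxypropyl-β-cyclodextrin and 6% Solutol HS 15. It was vortexed and sonicated until fully dissolved.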
For series [3], the system named is mice. As to the kind of experiment: Object recognition test. Conditions: i.p. 30 min prior to the test; for memory in the object recognition test: Fig. 5A. In kind it is in vivo. The method, boiled down:
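Male ICR mice (22–24 g) were housed at 22–23 °C on a 12-h light-dark cycle with free food and water. Test compound, rolipram or vehicle was given i.p. 30 min before testing. Mice were trained to tell a novel from a familiar object with a 24-hour delay. Exploration times (Tn, Tf) were recorded over 3 min. n = 8–9; one-way ANOVA with Dunnett's post hoc test.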

In the next series the test system is PDE4D. As to conditions: read-out: IC50 against PDE4D; racemic Zl-n-91; cited from earlier work.
For series [4], the system named is mice. As to conditions: at the same dose required for producing a memory-enhancing effect; cited from earlier work.
Setting [5] is: doses of 0.01–0.5 mg/kg, 30 min after injection.

Where two headings read alike, the source gives them in different places. Where only a bound is given, the exact number is not on record here.

Sequence of PDE7A1 (130–482) (Q13946 130-482): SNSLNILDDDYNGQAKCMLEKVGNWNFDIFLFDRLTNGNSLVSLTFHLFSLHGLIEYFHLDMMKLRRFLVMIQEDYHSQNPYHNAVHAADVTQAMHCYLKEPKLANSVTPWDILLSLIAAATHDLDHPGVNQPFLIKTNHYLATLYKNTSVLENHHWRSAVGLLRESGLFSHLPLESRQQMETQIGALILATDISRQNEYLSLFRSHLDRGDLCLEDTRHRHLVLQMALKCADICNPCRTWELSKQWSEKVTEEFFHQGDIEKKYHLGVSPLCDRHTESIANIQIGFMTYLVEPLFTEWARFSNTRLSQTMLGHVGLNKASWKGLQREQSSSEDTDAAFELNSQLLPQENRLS
Sequence of PDE4B2B (Q07343 324-700): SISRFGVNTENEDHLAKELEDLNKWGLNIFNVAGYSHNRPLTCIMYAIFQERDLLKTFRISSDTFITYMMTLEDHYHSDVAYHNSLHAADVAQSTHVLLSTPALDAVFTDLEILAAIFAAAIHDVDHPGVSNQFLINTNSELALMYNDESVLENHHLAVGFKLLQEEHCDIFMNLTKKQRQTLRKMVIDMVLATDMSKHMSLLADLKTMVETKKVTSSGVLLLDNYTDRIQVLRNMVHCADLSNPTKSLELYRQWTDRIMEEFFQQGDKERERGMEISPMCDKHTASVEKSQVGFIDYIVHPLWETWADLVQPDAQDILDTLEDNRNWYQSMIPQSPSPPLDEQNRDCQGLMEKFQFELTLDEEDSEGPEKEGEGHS
Sequence of PDE9A1 (181–506) (O76083 241-566): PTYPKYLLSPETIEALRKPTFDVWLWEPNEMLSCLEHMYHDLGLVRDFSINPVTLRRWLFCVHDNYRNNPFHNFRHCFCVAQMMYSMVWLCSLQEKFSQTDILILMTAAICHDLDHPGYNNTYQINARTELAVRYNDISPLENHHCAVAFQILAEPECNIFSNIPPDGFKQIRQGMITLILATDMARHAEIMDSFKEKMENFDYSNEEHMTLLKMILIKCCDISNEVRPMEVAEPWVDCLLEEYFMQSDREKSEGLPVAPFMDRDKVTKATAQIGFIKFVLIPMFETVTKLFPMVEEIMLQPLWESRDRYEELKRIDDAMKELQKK
Sequence of PDE2A3 (580–941) (O00408 580-941): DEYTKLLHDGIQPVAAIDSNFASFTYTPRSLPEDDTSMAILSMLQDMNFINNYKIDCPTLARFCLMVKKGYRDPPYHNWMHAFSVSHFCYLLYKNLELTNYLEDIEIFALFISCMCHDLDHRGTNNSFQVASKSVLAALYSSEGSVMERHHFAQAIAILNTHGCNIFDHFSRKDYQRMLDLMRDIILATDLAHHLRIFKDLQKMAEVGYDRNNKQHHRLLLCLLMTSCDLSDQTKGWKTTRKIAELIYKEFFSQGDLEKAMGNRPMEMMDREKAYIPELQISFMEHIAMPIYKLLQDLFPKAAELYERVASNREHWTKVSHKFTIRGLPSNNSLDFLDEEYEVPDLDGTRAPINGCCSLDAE
Sequence of PDE8A1 (480–820) (O60658 480-820): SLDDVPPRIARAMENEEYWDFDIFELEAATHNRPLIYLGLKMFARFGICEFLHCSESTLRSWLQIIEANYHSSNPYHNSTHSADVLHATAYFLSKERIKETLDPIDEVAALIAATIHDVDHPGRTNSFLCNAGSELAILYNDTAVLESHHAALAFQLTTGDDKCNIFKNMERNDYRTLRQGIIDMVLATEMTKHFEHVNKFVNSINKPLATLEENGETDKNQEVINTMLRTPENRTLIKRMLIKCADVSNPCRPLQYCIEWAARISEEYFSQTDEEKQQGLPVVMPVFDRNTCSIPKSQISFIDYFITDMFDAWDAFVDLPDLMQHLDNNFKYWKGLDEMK
Sequence of PDE3A1 (665–1141) (Q14432 665-1141): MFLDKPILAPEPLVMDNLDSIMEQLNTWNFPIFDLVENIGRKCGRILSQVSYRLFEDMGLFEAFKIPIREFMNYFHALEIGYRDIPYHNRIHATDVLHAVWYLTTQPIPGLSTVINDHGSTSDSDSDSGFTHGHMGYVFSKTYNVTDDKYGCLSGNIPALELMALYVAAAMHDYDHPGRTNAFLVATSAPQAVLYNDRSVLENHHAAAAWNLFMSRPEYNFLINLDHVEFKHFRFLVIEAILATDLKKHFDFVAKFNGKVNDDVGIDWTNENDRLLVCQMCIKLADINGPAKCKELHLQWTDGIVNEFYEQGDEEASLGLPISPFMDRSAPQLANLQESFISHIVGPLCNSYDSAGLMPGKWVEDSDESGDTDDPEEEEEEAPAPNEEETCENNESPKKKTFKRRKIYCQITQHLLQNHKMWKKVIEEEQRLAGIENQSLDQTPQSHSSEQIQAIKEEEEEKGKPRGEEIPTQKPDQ

Turning to `CC(C)CC(=O)c1ccc(OC(F)F)c(O[C@H]2CCOC2)c1` [(S)-Zl-n-91, 1-(4-(difluoromethoxy)-3-((tetrahydrofuran-3-yl)oxy)phenyl)-3-methylbutan-1-one], the half-maximal inhibitory concentration (IC50) amounted to 130 ± 23 µM on PDE5A1 (535–860); 83 ± 12 µM on PDE2A3 (580–941); 84 ± 10 µM at PDE9A1 (181–506); 23 ± 4 µM against PDE11A4 (563–934); 0.02 ± 0.004 µM against PDE4B2B; 8.6 ± 0.7 µM on PDE8A1 (480–820). For the same compound, the half-maximal inhibitory concentration (IC50) was 16 ± 1 µM against PDE10A2 (448–789), 46 ± 3 µM against PDE3A1 (665–1141) and 17 ± 3 µM on PDE7A1 (130–482).
Consider `CC(C)CC(=O)c1ccc(OC(F)F)c(OC2CCOC2)c1` (centres unmarked) [Zl-n-91, 1-(4-(difluoromethoxy)-3-((tetrahydrofuran-3-yl)oxy)phenyl)-3-methylbutan-1-one], for which the IC50 in the series on LPS-induced TNFa release (whole blood cell) was 0.04 µM. Moreover, the locomotor activity entry in the series with mice [1] is listed as “not altered”. The sedation result in the series with mice [1] (dose of 0.5 mg/kg) is listed as “does not produce sedation”. In addition, in the series on mice [1] (setting [5]), the line crossings entry was “altered neither” and the rears entry is “altered neither”. Also, in series [2] (PO, male mice), the “CL(F)” value was 342 mL/min/kg and the “F (bioavailability)” value was found to be 33.3%. In series [2] (male, ICR, mouse, plasma, iv), the AUC is 728 ng·h/mL, the AUC(0-t) came out at 725 ng·h/mL, the C0 was determined as 6030 ng/mL and the MRT inf came out at 20.4 min. In [2] (male, ICR, mouse, plasma, iv), this compound showed a Vd of 2.31 L/kg, a clearance of 115 mL/min/kg and a half-life of 37.2 min. In [2] (male, ICR, mouse, plasma, po), the AUC amounted to 244 ng·h/mL, the AUC(0-t) stood at 241 ng·h/mL, the Cmax worked out at 96.5 ng/mL and the Tmax is 120 min. In [2] (male, ICR, mouse, plasma, po), this compound had a Vd/F of 39.9 L/kg and a half-life of 81 min. Besides, the “memory in the object recognition test” value in the series with mice [3] is recorded as “enhanced memory”. Moreover, the IC50 in the series on PDE4D is 0.026 µM.
Consider `COc1ccc([C@]2(C#N)CC[C@@H](C(=O)O)CC2)cc1OC1CCCC1` [cilomilast, reference compound], for which the IC50 in the series with LPS-induced TNFa release (whole blood) was above 10 µM.
For the compound `COc1ccc(C2CNC(=O)C2)cc1OC1CCCC1` (centres unmarked) [rolipram], in the series with mice [4], the locomotor activity result is listed as “decreased locomotor activity”. Besides, the “increase of discrimination ratio (Tn-Tf)/(Tn+Tf)” value in the series with mice [3] (0.3 mg/kg, versus vehicle) is reported as “about 4 times”. For the same compound, in the series with mice [3], the “memory in the object recognition test” value is on record as “enhanced memory”.

The term IC50 denotes the point on the concentration scale where inhibition reaches its midpoint. By AUC is commonly meant concentration integrated over time. The low end stands for less exposure, the high end for more exposure. By AUC(0-t) is commonly meant exposure summed from dosing to a finite time, without extrapolation to infinity. Broadly, the MRT inf is a mean duration of stay, worked out from the concentration-time curve. A word on the Vd: it is the apparent volume that relates the amount in the body to the concentration in plasma or blood. Low readings indicate confinement near the circulation, high ones extensive tissue distribution. In general, clearance refers to the rate of elimination divided by the concentration. Read a low clearance as inefficient removal. The term half-life denotes the time needed for the level to fall by half in the phase considered. One may read the Cmax as the peak of the concentration-time curve. In general, Tmax refers to the time from dosing to the highest level. As usually defined, the Vd/F is the apparent distribution volume after extravascular dosing.
